From ChEMBL document CHEMBL2040727, “Substituted thiazoles VI. Synthesis and antitumor activity of new 2-acetamido- and 2 or 3-propanamido-thiazole analogs” (2012)

Assays:
Type in all cases: functional
[1] = system: K562; test: Growth inhibition of human K562 cells at 10 uM after 48 hrs by coulter counter analysis; conditions: K562, 48 h, read-out: GI
Method in brief: (§1)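 Single-dose NCI 60-line panel screen of test compounds. Cells grown in RPMI 1640 with 10% FBS. Compounds dissolved in DMSO, then diluted in phosphate buffer saline (final DMSO below 1%). Wells run in duplicate at 6 × 10⁴ cells/ml. Controls held PBS and DMSO at matching dilutions. Incubation 48 h at 37 °C under humidified 5% CO2. Cells diluted tenfold in saline and counted by Coulter counter. Percent growth inhibition taken from mean-graph of treated-cell growth.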

[2] = system: A549; test: Growth inhibition of human A549/ATCC cells at 10 uM after 48 hrs by coulter counter analysis; conditions: A549, 48 h, read-out: GI; method in brief: as §1
[3] = system: OVCAR-3; test: Growth inhibition of human OVCAR3 cells at 10 uM after 48 hrs by coulter counter analysis; conditions: OVCAR-3, 48 h, read-out: GI; method in brief: as §1
[4] = system: HT-29; test: Growth inhibition of human HT-29 cells at 10 uM after 48 hrs by coulter counter analysis; conditions: HT-29, 48 h, read-out: GI; method in brief: as §1
[5] = system: COLO 205; test: Growth inhibition of human COLO205 cells at 10 uM after 48 hrs by coulter counter analysis; conditions: COLO 205, 48 h, read-out: GI; method in brief: as §1
[6] = system: U-251; test: Growth inhibition of human U251 cells at 10 uM after 48 hrs by coulter counter analysis; conditions: U-251, 48 h, read-out: GI
Method in brief: (§2)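 Single-dose screen in the NCI 60 cell line panel. Cells grown in RPMI 1640 with 10% FBS. Compounds dissolved in DMSO and diluted in phosphate buffered saline, final DMSO under 1%. Duplicate wells seeded from culture at 6 × 10⁴ cells/ml. Incubated 48 h at 37 °C, humidified, 5% CO2. Cells diluted tenfold in saline and Coulter-counted. Percent growth inhibition computed against PBS/DMSO controls.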

[7] = system: DU-145; test: Growth inhibition of human DU145 cells at 10 uM after 48 hrs by coulter counter analysis; conditions: DU-145, 48 h, read-out: GI; method in brief: as §1
[8] = system: MDA-MB-468; test: Growth inhibition of human MDA-MB-468 cells at 10 uM after 48 hrs by coulter counter analysis; conditions: MDA-MB-468, 48 h, read-out: GI; method in brief: as §1
[9] = system: PC-3; test: Growth inhibition of human PC3 cells at 10 uM after 48 hrs by coulter counter analysis; conditions: PC-3, 48 h, read-out: GI; method in brief: as §1
[10] = system: SN12C; test: Growth inhibition of human SN12C cells at 10 uM after 48 hrs by coulter counter analysis; conditions: read-out: GI; method in brief: as §1
[11] = system: CAKI-1; test: Growth inhibition of human Caki1 cells at 10 uM after 48 hrs by coulter counter analysis; conditions: CAKI-1, 48 h, read-out: GI; method in brief: as §1
[12] = system: SNB-19; test: Growth inhibition of human SNB19 cells at 10 uM after 48 hrs by coulter counter analysis; conditions: SNB-19, 48 h, read-out: GI; method in brief: as §1
[13] = system: HL-60(TB); test: Growth inhibition of human HL-60(TB) cells at 10 uM after 48 hrs by coulter counter analysis; conditions: HL-60, 48 h, read-out: GI
Method in brief: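 Cells grown in RPMI 1640 with 10% FBS. Compound was dissolved in DMSO and diluted in PBS (under 1% DMSO final), then added in duplicate wells to culture at 6 × 10⁴ cells/ml. PBS/DMSO vehicle controls were included. Incubated at 37 °C, humidified 5% CO₂, for 48 h. Cells were diluted 10-fold in saline and Coulter-counted. Single-dose NCI-60 screen, read as percent growth inhibition.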

[14] = system: SW-620; test: Growth inhibition of human SW620 cells at 10 uM after 48 hrs by coulter counter analysis; conditions: SW-620, 48 h, read-out: GI; method in brief: as §2
[15] = system: IGROV-1; test: Growth inhibition of human IGROV1 cells at 10 uM after 48 hrs by coulter counter analysis; conditions: IGROV-1, 48 h, read-out: GI; method in brief: as §1
[16] = system: A498; test: Growth inhibition of human A498 cells at 10 uM after 48 hrs by coulter counter analysis; conditions: A498, 48 h, read-out: GI; method in brief: as §1
[17] = Growth inhibition of human Hs 578T cells at 10 uM after 48 hrs by coulter counter analysis; conditions: read-out: GI; method in brief: as §1
[18] = system: 786-0; test: Growth inhibition of human 786-0 cells at 10 uM after 48 hrs by coulter counter analysis; conditions: 786-0, 48 h, read-out: GI; method in brief: as §1
[19] = system: NCI-H460; test: Growth inhibition of human NCI-H460 cells at 10 uM after 48 hrs by coulter counter analysis; conditions: NCI-H460, 48 h, read-out: GI; method in brief: as §1
[20] = system: HCC 2998; test: Growth inhibition of human HCC2998 cells at 10 uM after 48 hrs by coulter counter analysis; conditions: HCC 2998, 48 h, read-out: GI; method in brief: as §1
[21] = system: HOP-92; test: Growth inhibition of human HOP92 cells at 10 uM after 48 hrs by coulter counter analysis; conditions: HOP-92, 48 h, read-out: GI; method in brief: as §1
[22] = system: HCT-15; test: Growth inhibition of human HCT15 cells at 10 uM after 48 hrs by coulter counter analysis; conditions: HCT-15, 48 h, read-out: GI; method in brief: as §1
[23] = system: SF-268; test: Growth inhibition of human SF268 cells at 10 uM after 48 hrs by coulter counter analysis; conditions: SF-268, 48 h, read-out: GI; method in brief: as §1
[24] = system: BT-549; test: Growth inhibition of human BT549 cells at 10 uM after 48 hrs by coulter counter analysis; conditions: BT-549, 48 h, read-out: GI; method in brief: as §1
[25] = system: CCRF-CEM; test: Growth inhibition of human CCRF-CEM cells at 10 uM after 48 hrs by coulter counter analysis; conditions: read-out: GI; method in brief: as §1
[26] = system: LOX IMVI; test: Growth inhibition of human LOXIMVI cells at 10 uM after 48 hrs by coulter counter analysis; conditions: read-out: GI; method in brief: as §1
[27] = system: SK-MEL-28; test: Growth inhibition of human SK-MEL-28 cells at 10 uM after 48 hrs by coulter counter analysis; conditions: SK-MEL-28, 48 h, read-out: GI; method in brief: as §1
[28] = system: RXF 393; test: Growth inhibition of human RXF393 cells at 10 uM after 48 hrs by coulter counter analysis; conditions: RXF 393, 48 h, read-out: GI; method in brief: as §1
[29] = system: Malme-3M; test: Growth inhibition of human MALME-3M cells at 10 uM after 48 hrs by coulter counter analysis; conditions: read-out: GI; method in brief: as §1
[30] = system: SF-539; test: Growth inhibition of human SF539 cells at 10 uM after 48 hrs by coulter counter analysis; conditions: SF-539, 48 h, read-out: GI; method in brief: as §1
[31] = Growth inhibition of human NCI-ADR-RES cells at 10 uM after 48 hrs by coulter counter analysis; conditions: read-out: GI; method in brief: as §1
[32] = system: UO-31; test: Growth inhibition of human UO31 cells at 10 uM after 48 hrs by coulter counter analysis; conditions: UO-31, 48 h, read-out: GI; method in brief: as §2
[33] = system: RPMI-8226; test: Growth inhibition of human RPMI8226 cells at 10 uM after 48 hrs by coulter counter analysis; conditions: RPMI-8226, 48 h, read-out: GI; method in brief: as §1

SMILES: O=C(CCN1CCN(c2ccccc2)CC1)Nc1nc(-c2ccccc2)cs1
- inhibition of growth at 10 µM [1]: 32.6%
- inhibition of growth at 10 µM [2]: 17.9%
- inhibition of growth at 10 µM [3]: 26.1%
- inhibition of growth at 10 µM [4]: < 10%
- inhibition of growth at 10 µM [5]: < 10%
- inhibition of growth at 10 µM [6]: 15.6%
- inhibition of growth at 10 µM [7]: 18.2%
- inhibition of growth at 10 µM [8]: 33.4%
- inhibition of growth at 10 µM [9]: 28.3%
- inhibition of growth at 10 µM [10]: 33.5%
- inhibition of growth at 10 µM [11]: 37.7%
- inhibition of growth at 10 µM [12]: 10.3%
- inhibition of growth at 10 µM [13]: < 10%
- inhibition of growth at 10 µM [14]: 10.9%
- inhibition of growth at 10 µM [15]: 33.5%
- inhibition of growth at 10 µM [16]: 67.5%
- inhibition of growth at 10 µM [17]: 14%
- inhibition of growth at 10 µM [18]: 18.1%
- inhibition of growth at 10 µM [19]: 11.3%
- inhibition of growth at 10 µM [20]: < 10%
- inhibition of growth at 10 µM [21]: 59.6%
- inhibition of growth at 10 µM [22]: 20.6%
- inhibition of growth at 10 µM [23]: 22.3%
- inhibition of growth at 10 µM [24]: 26.1%
- inhibition of growth at 10 µM [25]: 31.4%
- inhibition of growth at 10 µM [26]: 25.7%
- inhibition of growth at 10 µM [27]: < 10%
- inhibition of growth at 10 µM [28]: 11.8%
- inhibition of growth at 10 µM [29]: < 10%
- inhibition of growth at 10 µM [30]: 15.4%
- inhibition of growth at 10 µM [31]: 34.6%
- inhibition of growth at 10 µM [32]: 68.9%
- inhibition of growth at 10 µM [33]: 16.8%

SMILES: CC(C(=O)Nc1nccs1)N1CCN(c2ccccc2)CC1 (stereo unspecified)
- inhibition of growth at 10 µM [1]: < 10%
- inhibition of growth at 10 µM [2]: < 10%
- inhibition of growth at 10 µM [3]: < 10%
- inhibition of growth at 10 µM [4]: < 10%
- inhibition of growth at 10 µM [5]: < 10%
- inhibition of growth at 10 µM [6]: < 10%
- inhibition of growth at 10 µM [7]: < 10%
- inhibition of growth at 10 µM [8]: < 10%
- inhibition of growth at 10 µM [9]: < 10%
- inhibition of growth at 10 µM [10]: < 10%
- inhibition of growth at 10 µM [11]: < 10%
- inhibition of growth at 10 µM [12]: < 10%
- inhibition of growth at 10 µM [13]: < 10%
- inhibition of growth at 10 µM [14]: < 10%
- inhibition of growth at 10 µM [15]: < 10%
- inhibition of growth at 10 µM [16]: < 10%
- inhibition of growth at 10 µM [17]: < 10%
- inhibition of growth at 10 µM [18]: < 10%
- inhibition of growth at 10 µM [19]: < 10%
- inhibition of growth at 10 µM [20]: < 10%
- inhibition of growth at 10 µM [21]: < 10%
- inhibition of growth at 10 µM [22]: < 10%
- inhibition of growth at 10 µM [23]: < 10%
- inhibition of growth at 10 µM [24]: < 10%
- inhibition of growth at 10 µM [25]: < 10%
- inhibition of growth at 10 µM [26]: < 10%
- inhibition of growth at 10 µM [27]: < 10%
- inhibition of growth at 10 µM [28]: < 10%
- inhibition of growth at 10 µM [29]: < 10%
- inhibition of growth at 10 µM [30]: < 10%
- inhibition of growth at 10 µM [31]: < 10%
- inhibition of growth at 10 µM [32]: < 10%
- inhibition of growth at 10 µM [33]: < 10%
